Experimental data as given in ChEMBL document CHEMBL1151174, “Labdanes and isopimaranes from Platycladus orientalis and their effects on erythrocyte membrane and on Plasmodium falciparum growth in the erythrocyte host cells” (J Nat Prod, 2004).
Calls of active or inactive are those of the source. The calls are words filed in the database; no cut-off is given here.

Key:
Erythrocyte [1] = test: Induction of membrane modification in erythrocytes assessed as formation of stomatocyte type 1 and discocyte shape change at 50 ug/mL after 48 hrs by phase contrast light microscopy; format: functional, cell-based
Outline: (§1)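 Nonparasitized erythrocytes incubated with compound under the antiplasmodial culture conditions, without radiotracer. Controls held 0% or 0.5% DMSO and no compound. At 48 h, samples spread on slides, air-dried, methanol-fixed and Giemsa-stained for phase-contrast light microscopy. Dominant cell shapes scored by Bessis nomenclature; degree of lysis also graded.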

Plasmodium falciparum = test: Antiplasmodial activity against Plasmodium falciparum 3D7 by [3H]phenylalanine uptake; format: functional, organism-based; conditions: 3D7, 48 h
Outline: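 Asynchronous cultures of chloroquine-sensitive P. falciparum 3D7 in erythrocytes, initial parasitemia 1.5%. Compounds added from DMSO solutions, final DMSO up to 0.5% in growth medium. Growth indexed by [3H]phenylalanine incorporation. Inhibition curves from eight concentrations, each in triplicate, give IC50 (50% growth inhibition). Chloroquine diphosphate as positive reference.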

Erythrocyte [2] = test: Induction of membrane modification in erythrocytes assessed as formation of discocyte shape change at 25 ug/mL after 48 hrs by phase contrast light microscopy; format: functional, cell-based; outline: as §1
Erythrocyte [3] = test: Induction of membrane modification in erythrocytes assessed as formation of discocyte shape change at 12.5 ug/mL after 48 hrs by phase contrast light microscopy; format: functional, cell-based; outline: as §1
Erythrocyte [4] = test: Induction of membrane modification in erythrocytes assessed as formation of stomatocyte type 2 shape change at 100 ug/mL after 48 hrs by phase contrast light microscopy; format: functional, cell-based; outline: as §1
Erythrocyte [5] = test: Induction of membrane modification in erythrocytes assessed as formation of echinocyte type 2 shape change at 25 ug/mL after 48 hrs by phase contrast light microscopy; format: functional, cell-based; outline: as §1
Erythrocyte [6] = test: Induction of membrane modification in erythrocytes assessed as formation of echinocyte type 3 shape change at 100 ug/mL after 48 hrs by phase contrast light microscopy; format: functional, cell-based; outline: as §1
Erythrocyte [7] = test: Induction of membrane modification in erythrocytes assessed as formation of echinocyte type 1 shape change at 12.5 ug/mL after 48 hrs by phase contrast light microscopy; format: functional, cell-based; outline: as §1
Erythrocyte [8] = test: Induction of membrane modification in erythrocytes assessed as formation of echinocyte type 3 shape change at 50 ug/mL after 48 hrs by phase contrast light microscopy; format: functional, cell-based; outline: as §1
Erythrocyte [9] = test: Induction of membrane modification in erythrocytes assessed as formation of spherostomatocyte type 1 shape change at 50 ug/mL after 48 hrs by phase contrast light microscopy; format: functional, cell-based; outline: as §1
Erythrocyte [10] = test: Induction of membrane modification in erythrocytes assessed as formation of spherostomatocyte type 2 shape change at 100 ug/mL after 48 hrs by phase contrast light microscopy; format: functional, cell-based; outline: as §1
Erythrocyte [11] = test: Induction of membrane modification in erythrocytes assessed as formation of stomatocyte type 2 and 1 shape change at 25 ug/mL after 48 hrs by phase contrast light microscopy; format: functional, cell-based; outline: as §1
Erythrocyte [12] = test: Induction of membrane modification in erythrocytes assessed as formation of echinocyte type 1 and discocyte shape change at 50 ug/mL after 48 hrs by phase contrast light microscopy; format: functional, cell-based; outline: as §1
Erythrocyte [13] = test: Induction of membrane modification in erythrocytes assessed as formation of echinocyte type 1 and discocyte shape change at 100 ug/mL after 48 hrs by phase contrast light microscopy; format: functional, cell-based; outline: as §1
Erythrocyte [14] = test: Induction of membrane modification in erythrocytes assessed as formation of stomatocyte type 3 and 2 shape change at 50 ug/mL after 48 hrs by phase contrast light microscopy; format: functional, cell-based; outline: as §1
Erythrocyte [15] = test: Induction of membrane modification in erythrocytes assessed as formation of spherostomatocyte type 1 shape change at 100 ug/mL after 48 hrs by phase contrast light microscopy; format: functional, cell-based; outline: as §1
Erythrocyte [16] = test: Induction of membrane modification in erythrocytes assessed as formation of stomatocyte type 2 and discocyte shape change at 25 ug/mL after 48 hrs by phase contrast light microscopy; format: functional, cell-based; outline: as §1
Erythrocyte [17] = test: Induction of membrane modification in erythrocytes assessed as formation of spheroechinocyte type 2 shape change at 100 ug/mL after 48 hrs by phase contrast light microscopy; format: functional, cell-based; outline: as §1
Erythrocyte [18] = test: Induction of membrane modification in erythrocytes assessed as formation of spheroechinocyte type 1 and echinocyte type 3 shape change at 100 ug/mL after 48 hrs by phase contrast light microscopy; format: functional, cell-based; conditions: 50 ug/mL, in the assay text read “50 ug/mL” for “100 ug/mL”; outline: as §1
Erythrocyte [19] = test: Induction of membrane modification in erythrocytes assessed as formation of echinocyte type 3 shape change at 25 ug/mL after 48 hrs by phase contrast light microscopy; format: functional, cell-based; outline: as §1
Erythrocyte [20] = test: Induction of membrane modification in erythrocytes assessed as formation of discocyte shape change at 50 ug/mL after 48 hrs by phase contrast light microscopy; format: functional, cell-based; outline: as §1
Erythrocyte [21] = test: Induction of membrane modification in erythrocytes assessed as formation of echinocyte type 1 shape change at 100 ug/mL after 48 hrs by phase contrast light microscopy; format: functional, cell-based; outline: as §1

SMILES | IC50 (Plasmodium falciparum) [µM] | Activity (Erythrocyte [2]) | Activity (Erythrocyte [3]) | Activity (Erythrocyte [4]) | Activity (Erythrocyte [20]) | also measured
C=C[C@@]1(C)CCC2=C(CC[C@H]3C(C)(C)[C@@H](O)CC[C@]23C)C1 | 24.6 | – | – | – | – | Activity (Erythrocyte [5]): Active; Activity (Erythrocyte [6]): Active; Activity (Erythrocyte [7]): Active; Activity (Erythrocyte [8]): Active
CC1(C)CCC[C@@]2(C)[C@H]1CC[C@@]1(CO1)[C@@H]2C/C=C(/C=O)CC=O [AFRAMODIAL] | 76.3 | – | Active | – | – | Activity (Erythrocyte [9]): Active; Activity (Erythrocyte [10]): Active; Activity (Erythrocyte [11]): Active
C=C[C@]1(C)C=C2CC[C@H]3[C@](C)(CO)[C@@H](O)CC[C@]3(C)[C@H]2CC1 [SANDARACOPIMARADIENEDIOL] | 93.3 | – | – | – | – | Activity (Erythrocyte [17]): Active; Activity (Erythrocyte [7]): Active; Activity (Erythrocyte [18]): Active; Activity (Erythrocyte [19]): Active
C=C1CC[C@@H]2[C@](C)(CCC[C@]2(C)C(=O)O)[C@H]1CC/C(C)=C/CO [ISOCUPRESSIC ACID] | 104 | Active | Active | Active | Active | –
C=C[C@@]1(C)CC[C@H]2[C@@](O)(CC[C@H]3C(C)(C)[C@@H](O)CC[C@@]32C)C1 | 80.9 | Active | Active | – | Active | Activity (Erythrocyte [21]): Active

Continued, in another order:

IC50 (Plasmodium falciparum) [µM] | SMILES | Activity (Erythrocyte [2]) | Activity (Erythrocyte [3]) | Activity (Erythrocyte [4]) | Activity (Erythrocyte [20]) | also measured
130 | C=C1CC[C@@H]2[C@](C)(CCC[C@]2(C)C(=O)O)[C@H]1CCc1ccoc1 [LAMBERTIAINC ACID] | Active | Active | Active | – | Activity (Erythrocyte [1]): Active
164 | C=C1CC[C@@H]2[C@](C)(CCC[C@]2(C)C(=O)O)[C@H]1CCC1=CCOC1=O [PINUSOLIDIC ACID] | Active | Active | Active | – | Activity (Erythrocyte [12]): Active
84.1 | C=C1CC[C@@H]2[C@](C)(CCC[C@]2(C)C(=O)O)[C@H]1CCC1=CC(=O)OC1O (stereo not given in full) | Active | Active | – | – | Activity (Erythrocyte [13]): Active; Activity (Erythrocyte [12]): Active
53.4 | C=C1CC[C@@H]2[C@](C)(CCC[C@]2(C)C(=O)OC)[C@H]1CCC1=CCOC1=O [PINUSOLIDE] | – | Active | – | – | Activity (Erythrocyte [14]): Active; Activity (Erythrocyte [15]): Active; Activity (Erythrocyte [16]): Active
145 | C=C1CC[C@@H]2[C@](C)(CCC[C@]2(C)C(=O)O)[C@H]1CCC1=CC(O)OC1=O (stereo not given in full) | Active | Active | – | Active | Activity (Erythrocyte [13]): Active
